# This is a sample that favours compounds with a hit; in the whole collection about 2.3% have one here.
# SUMO1 PPI mod = modulators of SUMO1 protein-protein interactions, primary screen, biochemical, uHTS; Small ubiquitin-related modifier 1 (Homo sapiens), P63165; inhibition, % at 20 µM; 0.33% of 360,000 active; SUMO1 binding to a labelled peptide, TR-FRET, 1 h; in the data active = inhibition above about 37%
# DNMT1 inh = human DNMT1 methyltransferase inhibitors, primary screen, biochemical, molecular beacon, fluorescence, HinP1I cleavage, uHTS; inhibition (reported as % activation of signal), % at 10 µM; 0.83% of 360,000 active; AID 588458, 2011; in the data active = inhibition above about 50%
# LMPTP block = LMPTP phosphatase inhibitors, primary screen, biochemical, fluorescence intensity, uHTS | Low molecular weight phosphotyrosine protein phosphatase (Homo sapiens), P24666 | recombinant LMPTP-A, OMFP fluorogenic substrate | inhibition, % at 20 µM | 0.22% of 360,000 active;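 active = compounds that cut the enzyme signal by at least half of the control window in the single-dose screen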;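 note: plate controls were DMSO wells with enzyme plus substrate for no effect and substrate without enzyme for full effect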
#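 Assay system: LMPTP-A, protein tyrosine phosphatase of low molecular weight / Medium: pH 6.0 Bis-Tris buffer with DTT and Triton X-100 / Schedule: 50 min enzyme reaction at room temperature, protected from light / Measured by: endpoint fluorescence intensity from OMFP dephosphorylation / Read-out basis: % inhibition relative to no-enzyme and uninhibited control wells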
# NadD block = inhibitors of S. aureus NadD, primary screen, biochemical, colorimetric, uHTS; AID 602399, 2012; 0.78% of 360,000 active; purified NadD enzyme, colorimetric absorbance read-out; inhibition, % at 20 µM; Nicotinate-nucleotide adenylyltransferase NadD (Staphylococcus aureus N315); in the data active = inhibition above about 26%
# Scp1 inh = Scp-1 phosphatase inhibitors, primary screen, biochemical, colorimetric, uHTS. Carboxy-terminal domain RNA polymerase II polypeptide A small phosphatase 1 (Homo …. Recombinant Scp1, phosphopeptide, malachite green phosphate absorbance. inhibition, % at 20 µM. 0.88% of 340,000 active. AID 493091, 2011;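 active = inhibition above about 50% at 20 µM, limit read from the data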;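 note: plate controls were DMSO wells with enzyme for no effect and wells lacking enzyme for full effect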
#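 Test system: SCP-1 phosphatase catalytic domain, residues 76-261 | Compound dosing: One concentration, 20 µM, with 1.0% DMSO | Schedule: 45 min room-temperature reaction, 5 min colour, 30 min stabiliser | Detection: Absorbance at 630 nm | Read-out basis: % inhibition of SCP-1 phosphate liberation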
# STEP inh = STEP phosphatase inhibitors, primary screen, biochemical, fluorescence intensity, uHTS; AID 588621, 2011; Tyrosine-protein phosphatase non-receptor type 5 (Homo sapiens), P54829; 0.25% of 360,000 active; inhibition, % at 20 µM; recombinant STEP, OMFP fluorogenic substrate;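 active = inhibition at 20 µM, scaled per plate between control wells, above about 37%, limit read from the data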;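 note: 0% = DMSO with enzyme and substrate and 100% = substrate only without enzyme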
# Target sequence (P54829 whole entry, looked up): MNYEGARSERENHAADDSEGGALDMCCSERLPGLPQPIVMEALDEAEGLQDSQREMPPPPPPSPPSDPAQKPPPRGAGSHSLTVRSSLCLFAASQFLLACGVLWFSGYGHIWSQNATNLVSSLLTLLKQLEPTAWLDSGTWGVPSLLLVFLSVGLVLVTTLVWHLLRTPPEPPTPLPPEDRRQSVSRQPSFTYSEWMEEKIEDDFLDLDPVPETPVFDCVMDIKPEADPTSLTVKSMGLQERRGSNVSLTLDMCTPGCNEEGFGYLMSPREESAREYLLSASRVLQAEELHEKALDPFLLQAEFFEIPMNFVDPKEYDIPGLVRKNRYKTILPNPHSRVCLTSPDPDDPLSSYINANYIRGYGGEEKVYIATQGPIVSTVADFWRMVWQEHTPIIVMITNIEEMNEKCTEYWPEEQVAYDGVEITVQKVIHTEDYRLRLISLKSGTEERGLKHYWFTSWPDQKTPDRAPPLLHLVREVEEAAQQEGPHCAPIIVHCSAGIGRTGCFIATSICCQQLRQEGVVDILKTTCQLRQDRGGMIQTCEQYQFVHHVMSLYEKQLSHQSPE
#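 Also added – OMFP at 25 µM · Test system – STEP tyrosine phosphatase · Technique – FITC-channel fluorescence of OMFP product · Schedule – 20 min at room temperature, dark · Evaluation – control-normalized % inhibition with plate pattern correction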
# Scp1 confirm = Scp-1 phosphatase inhibitors, retest, confirmation, biochemical, colorimetric, single concentration; shares compounds with Scp1 inh; recombinant SCP-1 catalytic domain, phosphate release, malachite green absorbance; inhibition, % at 20 µM; 61% of 2,500 active; AID 540281, 2011;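 note: plate controls were DMSO with enzyme for no effect and buffer wells lacking enzyme for full effect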
# MG interference = colorimetric readout interference by compounds, confirmation, artefact control for Scp-1 inhibitor project, biochemical, single concentration | 2,500 tested, under 10 active | shares compounds with Scp1 inh | Colorimetric interference counterscreen, malachite green absorbance 630 nm | AID 540313, 2011 | apparent inhibition (interference), % at 20 µM;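 note: compounds added after enzyme reaction finished so only phosphate colour detection is probed; plate controls were DMSO wells with completed Scp-1 reaction for no effect and substrate wells lacking enzyme for full effect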
# Scp-1 Tm shift = Scp-1 binding by thermal shift, confirmation, orthogonal assay for Scp-1 inhibitor project, biophysical, differential scanning fluorimetry; shares compounds with Scp1 inh; Recombinant SCP1, Sypro Orange thermal shift Tm; thermal shift relative to vanadate control, % at 40 µM; 25% of 1,500 active; AID 540329, 2011;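 active = substances whose mean melting-temperature shift, as a percentage of the reference inhibitor's shift, reaches about 5.3%, limit read from the data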;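 note: 0% = Tm of DMSO wells and 100% = Tm with sodium orthovanadate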
# Active calls of the source: *; . = not tested or not shown.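 Rule for the calls, unless noted: active = inhibition of at least 30% at 20 µM; inactive = the rest.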
SMILES,SUMO1 PPI mod,DNMT1 inh,LMPTP block,NadD block,Scp1 inh,STEP inh,Scp1 confirm,MG interference,others
O=C(NCc1ccc(F)cc1)C1CC(=O)N(CCc2ccccc2)C1 (centres undefined),-1,2,0,3,-10,4,-7,-11,
CCOc1ccc2c(c1)[N+](C)(C)C(C)(C)C=C2C,2,-4,0,5,48,-1,.,.,
C=CCNC(=O)NC(=O)COC(=O)/C(C#N)=C/c1ccc(OC)cc1,-24,0,-3,-1,-9,11,.,.,
Cc1oc2c(C)c3oc(=O)c(CC(=O)N[C@@H](CCCNC(N)=O)C(=O)O)c(C)c3cc2c1C,30,33,3,6,52*,25,43*,-7,Scp-1 Tm shift=-7
CSc1ccc(CCNS(=O)(=O)c2csc(C(N)=O)c2)cc1,32,-2,0,2,-4,0,5,-2,
Cc1ccc(NC(=O)c2cc(-c3cccs3)nc3ccccc23)nc1,-12,3,1,3,1,2,.,.,
O=C(COC(=O)CNC(=O)c1ccccc1)NCc1ccc2c(c1)OCO2,4,-1,0,-5,67*,-1,-16,-19,
Cc1ccc(NC(=O)CN(C)C(=O)c2ccc(S(=O)(=O)N(C)c3ccccc3)cc2)cc1,-3,-1,0,-15,54*,-3,22,-13,
O=C(Nc1ccc(S(=O)(=O)Nc2nccs2)cc1)c1cc(-c2ccccn2)nc2ccccc12,-8,-1,0,23,-1,0,.,.,
Cc1cc(C)c(C#N)c(Cl)n1,4,0,-1,-3,66*,-1,-25,-21,
CN1CCN(c2ccc3c(c2)OC[C@@H](Cc2ccccc2)NS3(=O)=O)CC1,-2,.,-2,-6,.,.,.,.,
C=CCn1c(SC(F)F)nc2scc(-c3ccco3)c2c1=O,1,3,4,-5,-5,6,.,.,
O=C(Cn1c(=O)oc2cc(S(=O)(=O)N3CCCC3)ccc21)N1CCN(c2ccccc2)CC1,2,0,0,-4,69*,5,-2,-16,
Cn1c(SCC(=O)N/N=C/C=C\c2ccco2)nc2ccccc21,16,54*,26,19,84*,6,62*,-12,Scp-1 Tm shift=0
O=C(CSc1nnc(-c2ccncc2)n1-c1ccc(F)cc1)NC(=O)NCc1ccco1,0,68*,7,9,89*,5,64*,-8,Scp-1 Tm shift=-3
O=C(c1[nH]c(C(F)(F)F)nc1-c1ccccc1)N1CCC2(CC1)C(=O)NCN2c1ccccc1,10,0,-2,0,.,-1,.,.,
O=C(CSc1ccsc1[N+](=O)[O-])NCc1ccccc1,-21,-2,1,2,0,8,.,.,
Cc1ccc(C(=O)NC(=S)Nc2ccc(-c3ccc(CO)o3)cc2)cc1,6,-18,2,0,-6,0,.,.,
CC(C)NC(=O)Nc1ccc2c(c1)C(=O)N([C@H](C)CO)C[C@H](C)[C@@H](CN(C)C(=O)NC(C)C)O2,3,-3,0,-1,56*,1,19,1,

# Bioassay records as filed in PubChem.
